High-throughput results (PubChem BioAssay)
Only a selection was taken, and hits are over-represented in it overall.
IDH1 mut inh – inhibitors of human IDH1 R132H | O75874 | IDH1 R132H reductase, diaphorase/resazurin fluorescence, 60 min | inhibition, % at 10 µM | hit rate 0.18% among 70,000; in the data active means inhibition above about 34%; inconclusive means no clear call, values can overlap the other calls; inactive means below about 11%;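 further: 0% = DMSO and 100% = no enzyme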
Target sequence (O75874 whole entry R132H): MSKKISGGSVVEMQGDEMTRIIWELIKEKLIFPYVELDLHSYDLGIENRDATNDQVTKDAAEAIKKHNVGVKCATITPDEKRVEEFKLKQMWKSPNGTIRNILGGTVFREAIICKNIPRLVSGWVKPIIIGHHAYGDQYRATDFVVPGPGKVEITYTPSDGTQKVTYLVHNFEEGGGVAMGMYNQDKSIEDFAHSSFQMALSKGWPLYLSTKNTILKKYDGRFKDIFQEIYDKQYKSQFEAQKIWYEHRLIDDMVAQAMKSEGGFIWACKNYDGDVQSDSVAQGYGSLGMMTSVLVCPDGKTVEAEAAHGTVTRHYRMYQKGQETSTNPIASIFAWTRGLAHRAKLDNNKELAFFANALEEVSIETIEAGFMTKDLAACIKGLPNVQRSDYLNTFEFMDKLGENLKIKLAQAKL
KDM4C inh – blocks human GASC-1 (KDM4C) demethylase activity | GST-KDM4C 2-372, H3K9me3 peptide, LANCE TR-FRET | inhibition, % at 12.5 µM | hit rate 0.15% among 96,000;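 active means mean replicate inhibition above about 25%, with at least 55% of replicates also reaching it, limit read from the data, passing the limit was not always enough; inconclusive means only one of those two conditions met; inactive means neither condition met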
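System – N-terminal GST-fused human GASC-1 (KDM4C) fragment, residues 2-372 · Input – enzyme final amount 10 nM · Technique – LANCE TR-FRET, Eu antibody, ULight-streptavidin, EDTA, ex 340 nm, em 618/671 nm · Medium – HEPES buffer, pH 7.5, plus ascorbate · Incubation – enzyme reaction 30 min, then detection 60 min, both room temperature · Reagent – H3K9me3 peptide with Fe(II)/2OG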
T cruzi growth-1 – T. cruzi proliferation inhibition; AID 624255; inhibition, % at 8.34 µM; hit rate 5.9% among 77,000; T. cruzi beta-gal in NIH3T3, GalScreen luminescence, 90 h;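 active means mean inhibition above about 93%, with at least 55% of replicates each passing it, limit read from the data, passing the limit was not always enough; inconclusive means only one of those two conditions holds; inactive means neither condition holds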
T cruzi growth-2 – inhibitors of T. cruzi proliferation | inhibition, % at 8.35 µM | shares compounds with T cruzi growth-1 | hit rate 72% among 5,600 | T. cruzi beta-gal in NIH3T3, GalScreen luminescence, 90 h;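 active means mean replicate inhibition above about 95% and at least 55% of replicates individually reaching it, limit read from the data; inconclusive means only one of the two criteria is met; inactive means neither criterion is met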
T cruzi growth-3 – blocks T. cruzi growth in NIH3T3 host cells | inhibition, % at 2.09 µM | T. cruzi beta-gal in NIH3T3, GalScreen luminescence, 90 h | AID 651740 | hit rate 21% among 5,600 | shares compounds with T cruzi growth-1;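 active means mean inhibition above about 95%, with at least 55% of replicates also reaching it, limit read from the data; inconclusive means meets just one of the two conditions; inactive means meets neither condition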;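 further: plate controls were neutral control median for no effect and positive control median for full effect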
NIH3T3 tox – NIH/3T3 (mouse) viability loss | NIH/3T3 viability, CellTiter-Glo ATP luminescence, 90 h | hit rate 14% among 5,600 | cytotoxicity (signal decrease), % at 8.35 µM | AID 651742 | shares compounds with T cruzi growth-1;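 active means mean signal decrease across replicates above about 35% based on untreated-well scatter, with enough replicates individually passing, limit read from the data; inconclusive means no rule stated though some were filed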;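 further: 0% = median of neutral control wells and 100% = median of positive control wells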
NIH3T3 tox 2 – NIH/3T3 (mouse) viability loss; AID 651744; NIH/3T3 viability, CellTiter-Glo ATP luminescence, 90 h; inhibition, % at 24.9 µM; hit rate 56% among 5,600; shares compounds with T cruzi growth-1;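 active means mean loss of cell viability signal at or above a set limit, and enough replicates individually reaching it; inconclusive means meets only the mean limit or only the replicate share; inactive means meets neither condition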;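 further: 0% = median of neutral control wells and 100% = median of positive control wells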
An asterisk follows results filed as active; ? = inconclusive; nt = no result shown.

SMILES	IDH1 mut inh	KDM4C inh	T cruzi growth-1	T cruzi growth-2	T cruzi growth-3	NIH3T3 tox	NIH3T3 tox 2
COc1ccc(NC(=O)Nc2ccc3c(c2)C(=O)N([C@@H](C)CO)C[C@@H](C)[C@@H](CN(C)S(C)(=O)=O)O3)cc1	nt	0	-143	nt	nt	nt	nt
Cc1noc(C)c1NC(=O)N(C)C[C@@H]1Oc2ccc(NS(=O)(=O)c3ccccc3)cc2C(=O)N([C@H](C)CO)C[C@@H]1C	0	1	25	nt	nt	nt	nt
C[C@@H]1CN([C@H](C)CO)S(=O)(=O)c2ccc(C3=CCCCC3)cc2O[C@@H]1CN(C)C(=O)Cc1ccncc1	-8	-1	94	nt	nt	nt	nt
O=C(CC1CC1)N1CC2(C1)[C@H](c1ccccc1)[C@@H](CO)N2Cc1ccc(F)cc1	nt	0	nt	nt	nt	nt	nt
C[C@@H]1CN([C@@H](C)CO)S(=O)(=O)c2ccc(-c3ccccc3)cc2O[C@H]1CN(C)C(=O)C1CC1	nt	-1	?	78	29	38*	59*
CN(C)CC(=O)N1[C@@H](C#N)[C@@H](c2ccc(C#CC3CCCCC3)cc2)[C@@H]1CO	nt	4	42	nt	nt	nt	nt
C[C@@H]1CCCCO[C@@H](CN(C)S(=O)(=O)c2cccs2)[C@@H](C)CN([C@@H](C)CO)C(=O)c2cc(NS(=O)(=O)c3ccc(Cl)cc3)ccc2O1	1	0	99	nt	nt	nt	nt
COc1ccccc1-c1ccc([C@H]2[C@@H](CO)N3CCCCN(C(=O)CN4CCOCC4)C[C@H]23)cc1	nt	2	62	nt	nt	nt	nt
C[C@@H]1CN([C@@H](C)CO)C(=O)c2cc(NS(=O)(=O)c3ccc(Cl)cc3)ccc2O[C@@H](C)CCCCO[C@H]1CN(C)CC1CC1	nt	-2	106*	107*	82	16	15
C[C@H]1CN([C@@H](C)CO)C(=O)c2cc(NC(=O)C3CCCCC3)ccc2O[C@H]1CN(C)Cc1ccc(-c2ccccc2)cc1	1	0	47	nt	nt	nt	nt
CC(C)NC(=O)N[C@H]1CC[C@@H](CCNC(=O)C2CC2)O[C@H]1CO	0	-4	nt	nt	nt	nt	nt
OC[C@@H]1[C@@H](c2ccc(-c3ccc(F)cc3)cc2)[C@H]2CN(CCC(F)(F)F)CCCCN12	nt	-1	104*	96*	103*	96*	105*
C[C@@H]1CCCCO[C@H](CN(C)S(=O)(=O)c2ccc(Cl)cc2)[C@H](C)CN([C@@H](C)CO)C(=O)c2cc(NS(=O)(=O)c3ccc(F)cc3)ccc2O1	2	-1	73	nt	nt	nt	nt
COc1ccc(NC(=O)N2CCCCN3[C@H](CO)[C@@H](c4ccc(C#CCC(C)C)cc4)[C@@H]3C2)cc1	nt	0	105*	106*	56	39*	104*
Cc1noc(C)c1NC(=O)N(C)C[C@H]1Oc2c(NS(=O)(=O)c3c(C)noc3C)cccc2C(=O)N([C@H](C)CO)C[C@H]1C	-7	1	104*	82	24	1	-2
COc1ccc(NC(=O)N(C)C[C@@H]2Oc3ccc(NC(=O)Nc4ccc(C(F)(F)F)cc4)cc3CC(=O)N([C@H](C)CO)C[C@@H]2C)cc1	0	-2	18	nt	nt	nt	nt
CC(=O)N(C)C[C@H]1OCc2ccccc2-c2ccccc2C(=O)N([C@@H](C)CO)C[C@H]1C	-3	1	-27	nt	nt	nt	nt
C[C@H]1CN([C@@H](C)CO)S(=O)(=O)c2ccc(C#Cc3cccc(F)c3)cc2O[C@H]1CN(C)S(=O)(=O)c1cn(C)cn1	0	-2	96*	97*	47	25	29*
O=C(NCC1CC1)[C@H]1[C@H](CO)[C@H]2Cn3c(ccc(-c4ccccc4)c3=O)[C@H]2N1Cc1cocn1	nt	8	98*	-7	-3	-16	-23
Cc1ccc(C(=O)CSc2ncnc3sc4c(c23)CCCC4)cc1C	0	nt	nt	nt	nt	nt	nt
CC(C)NC(=O)Nc1ccc2c(c1)C(=O)N([C@@H](C)CO)C[C@@H](C)[C@H](CN(C)C(=O)Nc1cccc3ccccc13)OCCCC[C@@H](C)O2	nt	-1	-64	nt	nt	nt	nt
COc1ccc(NC(=O)Nc2ccc3c(c2)[C@H]2C[C@@H](CC(=O)N4CCOCC4)O[C@@H](CO)[C@H]2O3)cc1	0	0	-4	nt	nt	nt	nt
COc1ccc(NC(=O)N(C)C[C@@H]2OCCCC[C@H](C)Oc3ccc(NC(=O)Nc4ccc(C(F)(F)F)cc4)cc3C(=O)N([C@@H](C)CO)C[C@H]2C)cc1	0	-1	97*	111*	?	-21	?
COc1ccc(NC(=O)Nc2ccc3c(c2)C(=O)N([C@H](C)CO)C[C@H](C)[C@H](CN(C)C(=O)Nc2ccc4c(c2)OCO4)OCCCC[C@H](C)O3)cc1	1	0	?	111*	66	-5	-12
COc1ccccc1NC(=O)N1CCCCN2[C@H](CO)[C@H](c3ccc(-c4ccccc4)cc3)[C@@H]2C1	nt	nt	111*	105*	93	18	32*
SMILES	IDH1 mut inh	KDM4C inh	T cruzi growth-1	T cruzi growth-2	T cruzi growth-3	NIH3T3 tox	NIH3T3 tox 2
COc1ccc(Cl)cc1NC(=O)COc1ccccc1[N+](=O)[O-]	0	nt	nt	nt	nt	nt	nt
C[C@@H]1CN([C@@H](C)CO)C(=O)c2cc(NC(=O)NC3CCCCC3)ccc2O[C@@H](C)CCCCO[C@H]1CN(C)S(=O)(=O)c1ccccc1	nt	0	-46	nt	nt	nt	nt
CC(C)NC(=O)N(C)C[C@@H]1Oc2cc(C#Cc3ccccn3)ccc2S(=O)(=O)N([C@@H](C)CO)C[C@@H]1C	-4	1	?	30	16	-17	-4
COc1ccc(OCC(=O)Nc2cc(OC)ccc2OC)cc1	-1	nt	nt	nt	nt	nt	nt
Cn1ccnc1SCC(=O)Nc1ccc2c(c1)COC2=O	-1	nt	nt	nt	nt	nt	nt
COc1ccc(NC(=O)N2CCCCN3[C@H](CO)[C@H](c4ccc(C5=CCCCC5)cc4)[C@@H]3C2)cc1	nt	-1	114*	110*	86	-11	81*
O=C(C[C@@H]1C=C[C@@H](NC(=O)Nc2ccccc2F)[C@@H](CO)O1)NCc1ccc(Cl)cc1	0	1	-14	nt	nt	nt	nt
C[C@H]1CN([C@@H](C)CO)C(=O)c2cc(C#Cc3ccccn3)cnc2O[C@@H]1CN(C)Cc1ccncc1	nt	4	65	nt	nt	nt	nt
O=C(N[C@H]1CC[C@@H](CC(=O)N2CCN(c3ccccc3)CC2)O[C@H]1CO)c1ccccc1	3	0	-37	nt	nt	nt	nt
C=CCn1c(N)cc(=O)nc1SCC(=O)N1c2ccccc2Sc2ccccc21	0	nt	nt	nt	nt	nt	nt
